The species entered for series [1] is Rattus norvegicus. Kind of series: Selectivity ratio of EC50 for rat S1P3 receptor to EC50 for rat S1P1 receptor. The procedure, abridged: (§1)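 Membranes from CHO cells expressing rat or human S1P1 or S1P3, homogenized in 5 mM Tris–HCl pH 7.4, 0.25 M sucrose, 1 mM EDTA, 1 mM EGTA and spun at 100,000 × g for 60 min at 4 °C. Serial compound dilutions added to 1–10 µg protein/well, and [35S]GTPγS binding measured. EC50 is the midpoint between vehicle binding ratio and maximal response. Selectivity is the S1P3/S1P1 EC50 ratio.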

Series [2] can be described thus: Agonist activity at rat S1P3 receptor expressed in CHO-K1 cells assessed as induction of GTPgammaS binding. Type of series: cell-based. The method in brief: as §1
(GTPγS is a poorly hydrolysed GTP analogue; its binding reports G protein activation.)

The species named for series [3] is Homo sapiens. Kind of series: Selectivity ratio of EC50 for human S1P3 receptor to EC50 for human S1P1 receptor. The procedure, abridged:
as §1

In series [4] the test system is Rattus norvegicus. The series can be described thus: Drug metabolism in po dosed rat plasma assessed as 4-PBA level. The class given is ADME, organism-based. As to conditions: in vivo.
The test system of series [5] is Mus musculus. The series can be described thus: Antimultiple sclerosis activity in C57BL/6J mouse assessed as reduction of experimental autoimmune encephalomyelitis score at 1 mg/kg, po qd for 23 days. Also on record: dose 1 mg/kg. The class given is functional, organism-based.
The test system of series [6] is Rattus norvegicus. The series can be described thus: Immunomodulatory activity in Lewis rat assessed as decrease in peripheral blood lymphocyte numbers at 0.1 mg/kg, po after 8 hrs relative to control. The class given is functional. Also on record: scale not given: the % may be the effect or the level left. The method in brief:
(§2)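 Male Lewis rats, 5 weeks old, 5 per group. Single oral dose (0.1 or 1 mg/kg) suspended in 1% w/v methyl cellulose #400 at 5 ml/kg; vehicle controls. Postcaval vein blood taken under ether anesthesia at 0.5–48 h into EDTA tubes. Absolute lymphocytes counted on a full blood count analyzer, expressed relative to vehicle control, mean ± SE.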

The nature of series [7]: Tmax in Lewis rat at 0.1 mg/kg, po. The class given is ADME, organism-based. As to conditions: in vivo. Also on record: dose 0.1 mg/kg, route oral. The procedure, abridged: (§3)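 Male Lewis rats given a single oral dose (0.1 or 1 mg/kg) suspended in 1% methyl cellulose; plasma taken from the blood samples of the lymphocyte-count study, 5 rats per time point up to 72 h. Drug quantified by LC–MS/MS after solid-phase extraction on a C18 column. Noncompartmental parameters calculated from mean concentrations.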

Series [8] is described as follows: Terminal half life in Lewis rat at 1 mg/kg, po. The class given is ADME, organism-based. As to conditions: in vivo, read-out: beta t1/2 (converted). Also on record: dose 1 mg/kg, route oral. The method in brief: as §3
Series [9] concerns Rhesus monkey. Kind of series: Drug metabolism in po dosed monkey plasma assessed as 4-PBA level. The class given is ADME, organism-based, Macaca mulatta. Conditions: in vivo.
A short description of series [10]: Cmax in Lewis rat at 1 mg/kg, po. Type of series: ADME, organism-based. Also on record: dose 1 mg/kg, route oral. Conditions: in vivo. The procedure, abridged:
as §3

Series [11] is described as follows: AUC (0 to 72 hrs) in C57BL/6J mouse at 1 mg/kg, po. The class given is ADME, organism-based. Also on record: time < 72 hr, dose 1 mg/kg, route oral. Conditions: plasma. The method in brief:
(§4)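 Male C57BL/6J mice given 1 mg/kg orally at 5 ml/kg as a solution in dimethyl acetamide/25% Purebright/water (1/8/1). Plasma assayed by LC–MS/MS after solid-phase extraction, 5 animals per time point. Noncompartmental analysis performed on mean concentrations.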

Series [12] concerns the target Sphingosine 1-phosphate receptor 1 (Rattus norvegicus, UniProt P48303). The series can be described thus: Agonist activity at rat S1P1 receptor expressed in CHO-K1 cells assessed as induction of GTPgammaS binding. Type of series: functional, cell-based. The procedure, abridged: as §1
For series [13], the target named is T1, Sphingosine 1-phosphate receptor 4 (Homo sapiens, UniProt O95977).
T1 sequence (O95977 whole entry): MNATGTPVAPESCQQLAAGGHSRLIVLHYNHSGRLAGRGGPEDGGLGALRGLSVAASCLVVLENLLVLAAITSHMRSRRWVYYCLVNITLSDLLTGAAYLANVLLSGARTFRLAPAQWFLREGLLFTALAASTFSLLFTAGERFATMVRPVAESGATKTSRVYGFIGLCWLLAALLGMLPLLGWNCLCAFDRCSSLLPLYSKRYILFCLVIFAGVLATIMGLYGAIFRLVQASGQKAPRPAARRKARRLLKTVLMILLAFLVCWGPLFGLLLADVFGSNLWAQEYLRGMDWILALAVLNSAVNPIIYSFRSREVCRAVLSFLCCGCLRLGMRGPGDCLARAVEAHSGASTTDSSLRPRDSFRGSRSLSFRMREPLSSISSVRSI
The series can be described thus: Agonist activity at human S1P4 receptor. The class given is functional.

In series [14] the test system is Rattus norvegicus. The series can be described thus: Antiarthritic activity in po dosed Lewis rat assessed as reduction of adjuvant-induced right hind foot volume administered as qd for 18 days. Type of series: functional. As to conditions: 432 h, read-out: ID50 (the source's name). The method in brief:
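Lewis rats injected intradermally with adjuvant (0.05 ml) in the right hind footpad. Oral dosing at 0.1, 0.3, 1 or 3 mg/kg in 1% methyl cellulose, 5 ml/kg, once daily from Day 0 for 18 days; uninjected normal group. Right foot volume measured by plethysmometer on Days 0–18. % inhibition computed against control and normal, and ID50 taken by least-squares regression of % inhibition against log dose at Day 18.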

Series [15] is described as follows: Metabolic stability in liver microsomes assessed as 4-PBA level. Type of series: ADME, Microsome. (Liver microsomes are a subcellular fraction often used to study metabolism.)
Series [16] in a line: AUC (0 to 72 hrs) in Lewis rat at 0.1 mg/kg, po. Type of series: ADME, organism-based. Also on record: time < 72 hr, dose 0.1 mg/kg, route oral. Conditions: plasma. The method in brief:
as §3

The subject of series [17] is Mus musculus. The series can be described thus: Antimultiple sclerosis activity in C57BL/6J mouse assessed as reduction of experimental autoimmune encephalomyelitis score at 0.3 mg/kg, po qd for 23 days. Type of series: functional, organism-based. Also on record: dose 0.3 mg/kg.
Series [18] has as its target Sphingosine 1-phosphate receptor 3 (Homo sapiens, UniProt Q99500). The series can be described thus: Agonist activity at human S1P3 receptor expressed in CHO-K1 cells assessed as induction of GTPgammaS binding. The class given is functional, cell-based. The procedure, abridged: as §1
The nature of series [19]: Cmax in Lewis rat at 0.1 mg/kg, po. Type of series: ADME, organism-based. Also on record: dose 0.1 mg/kg, route oral. Conditions: in vivo. The procedure, abridged: as §3
The subject of series [20] is Rattus norvegicus. The series can be described thus: Immunomodulatory activity in Lewis rat assessed as decrease in peripheral blood lymphocyte numbers at 0.1 to 1 mg/kg, po after 24 to 48 hrs. Type of series: functional, organism-based. The procedure, abridged: as §2
Series [21] can be described thus: Metabolic stability in liver microsomes assessed as degradation of 1,2,4-oxadiazole ring. The class given is ADME, Microsome.
Series [22] in a line: Tmax in Lewis rat at 1 mg/kg, po. Also on record: dose 1 mg/kg, route oral. As to conditions: in vivo. The class given is ADME, organism-based. The procedure, abridged:
as §3

Series [23] addresses Sphingosine 1-phosphate receptor 5 (Homo sapiens, UniProt Q9H228). Kind of series: Agonist activity at human S1P5 receptor. Type of series: functional.
Series [24] can be described thus: Tmax in C57BL/6J mouse at 1 mg/kg, po. Conditions: in vivo. Also on record: dose 1 mg/kg, route oral. Type of series: ADME, organism-based. The method in brief: as §4
Series [25] can be described thus: Cmax in C57BL/6J mouse at 1 mg/kg, po. The class given is ADME, organism-based. Also on record: dose 1 mg/kg, route oral. Conditions: in vivo. The method in brief:
as §4

Series [26] can be described thus: Terminal half life in C57BL/6J mouse at 1 mg/kg, po. Conditions: in vivo, read-out: beta t1/2 (converted). Also on record: dose 1 mg/kg, route oral. Type of series: ADME, organism-based. The method in brief:
as §4

Series [27] in a line: Terminal half life in Lewis rat at 0.1 mg/kg, po. Type of series: ADME, organism-based. Also on record: dose 0.1 mg/kg, route oral. Conditions: in vivo, read-out: beta t1/2 (converted). The method in brief:
as §3

Series [28] deals with Rattus norvegicus. The series can be described thus: Immunomodulatory activity in Lewis rat assessed as decrease in peripheral blood lymphocyte numbers at 1 mg/kg, po after 8 hrs relative to control. The class given is functional. Also on record: scale not given: the % may be the effect or the level left. The method in brief:
as §2

A short description of series [29]: AUC (0 to 72 hrs) in Lewis rat at 1 mg/kg, po. Also on record: time < 72 hr, dose 1 mg/kg, route oral. Conditions: plasma. Type of series: ADME, organism-based. The method in brief: as §3

Each structure is given as a SMILES string. The source made the active and inactive calls. No cut-off for these calls is given here. A value given as a limit tells only on which side of the number the result lay.

Chain of Sphingosine 1-phosphate receptor 5 (Q9H228 whole entry): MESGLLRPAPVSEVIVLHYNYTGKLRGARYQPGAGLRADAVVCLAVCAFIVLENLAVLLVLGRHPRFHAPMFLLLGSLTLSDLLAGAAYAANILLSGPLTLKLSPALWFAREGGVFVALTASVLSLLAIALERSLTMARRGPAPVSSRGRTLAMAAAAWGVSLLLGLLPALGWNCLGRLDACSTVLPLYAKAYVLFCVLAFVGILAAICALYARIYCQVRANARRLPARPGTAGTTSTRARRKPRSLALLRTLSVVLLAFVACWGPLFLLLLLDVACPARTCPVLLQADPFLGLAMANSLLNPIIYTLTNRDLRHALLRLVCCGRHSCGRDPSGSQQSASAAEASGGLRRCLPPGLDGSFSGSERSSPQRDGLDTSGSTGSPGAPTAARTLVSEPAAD
Chain of Sphingosine 1-phosphate receptor 1 (P48303 whole entry): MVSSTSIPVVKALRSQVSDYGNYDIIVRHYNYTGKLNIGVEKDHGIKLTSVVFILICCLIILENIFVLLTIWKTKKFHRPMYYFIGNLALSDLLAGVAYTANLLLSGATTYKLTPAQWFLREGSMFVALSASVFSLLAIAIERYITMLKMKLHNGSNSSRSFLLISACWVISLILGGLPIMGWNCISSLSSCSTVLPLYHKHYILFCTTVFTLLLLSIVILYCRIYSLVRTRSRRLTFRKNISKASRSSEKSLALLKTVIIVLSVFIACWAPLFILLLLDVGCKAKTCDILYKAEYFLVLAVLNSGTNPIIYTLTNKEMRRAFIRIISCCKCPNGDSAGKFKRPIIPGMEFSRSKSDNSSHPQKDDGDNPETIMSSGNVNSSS
Chain of Sphingosine 1-phosphate receptor 3 (Q99500 whole entry): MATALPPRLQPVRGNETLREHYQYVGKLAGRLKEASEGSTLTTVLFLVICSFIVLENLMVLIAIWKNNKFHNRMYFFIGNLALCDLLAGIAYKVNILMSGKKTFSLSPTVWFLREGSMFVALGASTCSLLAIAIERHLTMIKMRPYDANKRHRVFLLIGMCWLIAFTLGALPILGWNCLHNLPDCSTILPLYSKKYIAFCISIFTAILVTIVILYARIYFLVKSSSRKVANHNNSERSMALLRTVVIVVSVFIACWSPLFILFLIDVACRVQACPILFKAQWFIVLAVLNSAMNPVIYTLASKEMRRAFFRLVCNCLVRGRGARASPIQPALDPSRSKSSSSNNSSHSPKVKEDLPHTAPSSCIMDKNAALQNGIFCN

As to `Cc1ccc(CCCC(=O)c2ccc(CC[C@@](C)(N)COP(=O)(O)O)n2C)cc1`, the Ratio EC50 was determined as 100 in series [1] and 320 in series [3]. Besides, in series [2], the EC50 was 200 nM.
For the compound `CCCCCCCCc1ccc(CC[C@](N)(CO)COP(=O)(O)O)cc1` [FTY720-P], the EC50 in series [2] came to 1.3 nM.
Turning to `CCc1cc(CN2CC(C(=O)O)C2)sc1-c1noc(-c2ccc(Oc3ccccc3)cc2)n1`, the Drug metabolism entry in [4] and in [9] was “Active” each time. In addition, the outcome in series [5] and in series [17] was Active. In addition, the Activity in series [6] was 27%; in series [28] it was 11%. Besides, the figures for the Tmax in [7], in series [22] and in [24] were 4 h, 4 h and 2 h, respectively. In addition, the values for the half-life in [8], in series [26] and in [27] were 8.73 h, 13.9 h and 12.4 h, respectively. In addition, the Cmax came to 186 ng/mL in [10], 17.4 ng/mL in [19] and 135 ng/mL in series [25]. For the same compound, the AUC(0-t) at 72 h in [11] is 1540 ng·h/mL; in series [16] it was 268 ng·h/mL; in series [29], 2670 ng·h/mL. For the same compound, the EC50 in series [12] is 1.5 nM; in [13], 58 nM; in series [18] it was more than 20000 nM; in [2], 7400 nM; in series [23], 17 nM. Moreover, the ED50 in series [14] stood at 0.44 mg/kg. In addition, the Stability result in series [15] and in [21] was “Stable” each time. The result in series [20] was inactive. For the same compound, the Ratio EC50 in [3] is more than 5000.

One may read the EC50 as the concentration needed to bring the measured effect to its halfway point. A word on the Tmax: it is the time from dosing to the highest level. The term Cmax denotes the maximum level reached in the sampled fluid or tissue. By AUC(0-t) is commonly meant exposure summed from dosing to a finite time, without extrapolation to infinity.

The values above are taken from ChEMBL document CHEMBL1955716, “Synthesis and evaluation of CS-2100, a potent, orally active and S1P(3)- sparing S1P(1) agonist” (Eur J Med Chem, 2012).
